Source: ChEMBL document CHEMBL1800056, “Discovery of 2-(6-{[(6-fluoroquinolin-2-yl)methyl]amino}bicyclo[3.1.0]hex-3-yl)-N-hydroxypyrimidine-5-carboxamide (CHR-3996), a class I selective orally active histone deacetylase inhibitor” (J Med Chem, 2010)
Active and inactive are the calls of the source. No cut-off for these calls is given here.

Assays:
Histone deacetylase = assay: Inhibition of HDAC in human HeLa cells nuclear extract using fluor de Lys as substrate preincubated for 5 mins by fluorometric analysis; format: cell-based
HCT-116 [1] = assay: Antiproliferative activity against human HCT116 cells after 72 hrs by WST-1 assay; format: functional; conditions: Homo sapiens, HCT-116, 72 h
Summary of the method: (§1)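 Cells seeded at (1-5) × 10³/well in serum-containing medium for 24 h at 37 °C, 5% CO₂. Inhibitor added at 0.6-10000 nM for 72 h, with WST-1 pulse over the final 4 h. Formazan read at 450 nm (reference 650 nm). Expressed as % inhibition of vehicle response; GI50 is the concentration inhibiting 50% of vehicle response; n = 6 replicates.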

[2] = Ratio of GI50 for human HCT116 cells to IC50 for HDAC in human HeLa cell nuclear extracts
Summary of the method: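 Cell/enzyme ratio = HCT116 GI50 divided by HDAC IC50. Enzyme: HeLa nuclear extract (10 μg protein), 5 min preincubation, then Fluor de Lys substrate 62.5 μM, 15 min at room temperature. Stopped with developer containing trichostatin A; fluorescence ex 355/em 455 nm; eight concentrations in duplicate. Cells: HCT116, 72 h exposure (0.6-10000 nM), WST-1 read at 450 nm, n = 6.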

[3] = AUC (0 to t) in plasma of CD1 mouse at 3 mg/kg, po; format: ADME, organism-based; parameters: dose 3 mg/kg, route oral
Summary of the method: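 Oral cassette PK in CD1 mice: four compounds per cassette, each at 3 mg/kg po. AUC0-t (ng h/mL) measured in plasma and spleen; spleen/plasma AUC ratio reported.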

[4] = Clearance in mouse liver microsomes assessed as compound remaining after 30 mins; format: ADME, Microsome; conditions: read-out: Activity
[5] = Clearance in human liver microsomes assessed as compound remaining after 30 mins; format: ADME, Microsome; conditions: read-out: Activity
Cytochrome P450 2C19 [6] = molecular target: T1, Cytochrome P450 2C19 (Homo sapiens, UniProt P33261); assay: Inhibition of CYP2C19; format: ADME
T1 sequence (P33261 whole entry): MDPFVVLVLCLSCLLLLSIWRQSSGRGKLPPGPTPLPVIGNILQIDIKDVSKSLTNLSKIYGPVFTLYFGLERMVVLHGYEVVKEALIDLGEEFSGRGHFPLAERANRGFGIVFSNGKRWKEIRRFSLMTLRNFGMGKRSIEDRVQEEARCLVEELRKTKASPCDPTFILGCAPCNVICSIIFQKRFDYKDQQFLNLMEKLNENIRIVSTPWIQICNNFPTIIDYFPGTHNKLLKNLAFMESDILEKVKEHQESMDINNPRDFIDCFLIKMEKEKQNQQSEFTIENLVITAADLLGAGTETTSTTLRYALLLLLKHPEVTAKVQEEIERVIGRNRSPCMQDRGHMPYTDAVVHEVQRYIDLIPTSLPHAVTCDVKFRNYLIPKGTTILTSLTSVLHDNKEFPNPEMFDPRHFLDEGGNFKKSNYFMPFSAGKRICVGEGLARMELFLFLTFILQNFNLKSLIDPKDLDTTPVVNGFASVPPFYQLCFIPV

Cytochrome P450 2D6 [7] = molecular target: T2, Cytochrome P450 2D6 (Homo sapiens, UniProt P10635); assay: Inhibition of CYP2D6; format: ADME
T2 sequence (P10635 whole entry): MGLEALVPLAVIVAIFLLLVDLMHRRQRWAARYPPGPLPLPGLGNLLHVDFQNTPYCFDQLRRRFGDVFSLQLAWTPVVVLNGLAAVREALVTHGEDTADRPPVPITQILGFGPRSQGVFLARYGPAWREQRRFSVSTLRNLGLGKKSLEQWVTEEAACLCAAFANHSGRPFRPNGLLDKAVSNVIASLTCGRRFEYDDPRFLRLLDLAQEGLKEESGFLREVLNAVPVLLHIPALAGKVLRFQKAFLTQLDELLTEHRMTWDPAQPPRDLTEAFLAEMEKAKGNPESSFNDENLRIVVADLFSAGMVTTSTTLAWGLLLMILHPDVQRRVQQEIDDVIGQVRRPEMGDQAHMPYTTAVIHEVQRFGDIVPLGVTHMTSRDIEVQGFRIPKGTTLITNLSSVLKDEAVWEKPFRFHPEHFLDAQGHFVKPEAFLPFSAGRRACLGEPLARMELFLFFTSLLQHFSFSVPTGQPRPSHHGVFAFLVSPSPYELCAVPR

Cytochrome P450 3A4 [8] = molecular target: T3, Cytochrome P450 3A4 (Homo sapiens, UniProt P08684); assay: Inhibition of CYP3A4; format: ADME
T3 sequence (P08684 whole entry): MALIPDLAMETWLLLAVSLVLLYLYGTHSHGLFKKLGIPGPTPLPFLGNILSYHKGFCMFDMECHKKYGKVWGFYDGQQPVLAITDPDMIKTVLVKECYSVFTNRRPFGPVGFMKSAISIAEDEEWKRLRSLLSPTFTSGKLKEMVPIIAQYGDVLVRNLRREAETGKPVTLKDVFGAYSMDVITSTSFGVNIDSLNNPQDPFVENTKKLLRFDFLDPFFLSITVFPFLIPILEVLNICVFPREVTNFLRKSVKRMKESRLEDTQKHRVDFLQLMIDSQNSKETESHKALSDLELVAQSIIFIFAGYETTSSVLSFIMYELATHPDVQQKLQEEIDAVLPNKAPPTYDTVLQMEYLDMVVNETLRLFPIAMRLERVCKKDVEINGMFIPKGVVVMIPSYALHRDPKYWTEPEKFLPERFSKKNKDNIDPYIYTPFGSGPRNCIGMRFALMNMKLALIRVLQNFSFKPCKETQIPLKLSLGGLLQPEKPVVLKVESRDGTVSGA

Cytochrome P450 2C19 [9] = molecular target: T1, Cytochrome P450 2C19; assay: Inhibition of CYP 2C19 at < 10 uM; format: ADME
Cytochrome P450 2D6 [10] = molecular target: T2, Cytochrome P450 2D6; assay: Inhibition of CYP2D6 at < 10 uM; format: ADME
Cytochrome P450 3A4 [11] = molecular target: T3, Cytochrome P450 3A4; assay: Inhibition of CYP3A4 at < 10 uM; format: ADME
[12] = AUC (0 to t) in dog at 1 mg/kg, iv; format: ADME, organism-based, Canis lupus familiaris; parameters: dose 1 mg/kg, route intravenous; conditions: plasma
Summary of the method: (§2)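 Dog single dose: iv 1 mg/kg in 5% DMSO-HPβC (11.25% w/v); po 10 mg/kg in 5% DMSO-saline. AUC0-t in ng h/mL, clearance in (mL/min)/kg, t1/2 in h, F in %.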

[13] = Clearance in dog at 1 mg/kg, iv; format: ADME, organism-based, Canis lupus familiaris; parameters: dose 1 mg/kg, route intravenous; conditions: in vivo; summary of the method: as §2
[14] = AUC (0 to t) in dog at 10 mg/kg, po; format: ADME, organism-based, Canis lupus familiaris; parameters: dose 10 mg/kg, route oral; conditions: plasma; summary of the method: as §2
[15] = Oral bioavailability in dog at 10 mg/kg; format: ADME, organism-based, Canis lupus familiaris; conditions: in vivo; summary of the method: as §2
Histone deacetylase 1 = Histone deacetylase 1 (Homo sapiens, UniProt Q13547); assay: Inhibition of human recombinant HDAC1 using fluor de Lys as substrate by fluorometric analysis
Sequence of Histone deacetylase 1 (Q13547 whole entry): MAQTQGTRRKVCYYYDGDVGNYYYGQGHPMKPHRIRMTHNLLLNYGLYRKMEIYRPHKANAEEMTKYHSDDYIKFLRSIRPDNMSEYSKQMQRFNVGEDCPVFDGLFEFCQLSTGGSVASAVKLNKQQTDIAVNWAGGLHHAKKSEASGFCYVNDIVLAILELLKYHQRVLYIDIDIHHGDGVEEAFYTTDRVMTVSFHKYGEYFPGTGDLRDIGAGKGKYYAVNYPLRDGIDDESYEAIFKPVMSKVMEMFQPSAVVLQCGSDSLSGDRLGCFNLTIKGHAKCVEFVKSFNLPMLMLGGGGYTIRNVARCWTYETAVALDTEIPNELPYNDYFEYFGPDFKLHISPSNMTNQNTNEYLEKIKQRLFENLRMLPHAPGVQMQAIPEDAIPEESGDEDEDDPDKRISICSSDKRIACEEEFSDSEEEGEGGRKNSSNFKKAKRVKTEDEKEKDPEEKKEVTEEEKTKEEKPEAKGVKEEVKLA

Histone deacetylase 3 = Histone deacetylase 3 (Homo sapiens, UniProt O15379); assay: Inhibition of human recombinant HDAC3 using fluor de Lys as substrate by fluorometric analysis
Sequence of Histone deacetylase 3 (O15379 whole entry): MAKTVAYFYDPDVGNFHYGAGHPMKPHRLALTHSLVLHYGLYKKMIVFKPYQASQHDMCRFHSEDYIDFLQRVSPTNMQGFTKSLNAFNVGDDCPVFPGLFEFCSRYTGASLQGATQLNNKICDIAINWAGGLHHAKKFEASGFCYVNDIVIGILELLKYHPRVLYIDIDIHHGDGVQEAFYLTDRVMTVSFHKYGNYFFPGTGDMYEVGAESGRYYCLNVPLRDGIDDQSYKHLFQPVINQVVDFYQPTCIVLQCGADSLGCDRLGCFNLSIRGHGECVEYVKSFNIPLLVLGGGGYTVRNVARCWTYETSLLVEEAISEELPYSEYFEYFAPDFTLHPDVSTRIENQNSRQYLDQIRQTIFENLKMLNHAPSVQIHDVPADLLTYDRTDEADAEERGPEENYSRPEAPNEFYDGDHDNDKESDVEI

Histone deacetylase 5 = Histone deacetylase 5 (Homo sapiens, UniProt Q9UQL6); assay: Inhibition of human recombinant HDAC5 using fluor de Lys as substrate by fluorometric analysis
Sequence of Histone deacetylase 5 (Q9UQL6 whole entry): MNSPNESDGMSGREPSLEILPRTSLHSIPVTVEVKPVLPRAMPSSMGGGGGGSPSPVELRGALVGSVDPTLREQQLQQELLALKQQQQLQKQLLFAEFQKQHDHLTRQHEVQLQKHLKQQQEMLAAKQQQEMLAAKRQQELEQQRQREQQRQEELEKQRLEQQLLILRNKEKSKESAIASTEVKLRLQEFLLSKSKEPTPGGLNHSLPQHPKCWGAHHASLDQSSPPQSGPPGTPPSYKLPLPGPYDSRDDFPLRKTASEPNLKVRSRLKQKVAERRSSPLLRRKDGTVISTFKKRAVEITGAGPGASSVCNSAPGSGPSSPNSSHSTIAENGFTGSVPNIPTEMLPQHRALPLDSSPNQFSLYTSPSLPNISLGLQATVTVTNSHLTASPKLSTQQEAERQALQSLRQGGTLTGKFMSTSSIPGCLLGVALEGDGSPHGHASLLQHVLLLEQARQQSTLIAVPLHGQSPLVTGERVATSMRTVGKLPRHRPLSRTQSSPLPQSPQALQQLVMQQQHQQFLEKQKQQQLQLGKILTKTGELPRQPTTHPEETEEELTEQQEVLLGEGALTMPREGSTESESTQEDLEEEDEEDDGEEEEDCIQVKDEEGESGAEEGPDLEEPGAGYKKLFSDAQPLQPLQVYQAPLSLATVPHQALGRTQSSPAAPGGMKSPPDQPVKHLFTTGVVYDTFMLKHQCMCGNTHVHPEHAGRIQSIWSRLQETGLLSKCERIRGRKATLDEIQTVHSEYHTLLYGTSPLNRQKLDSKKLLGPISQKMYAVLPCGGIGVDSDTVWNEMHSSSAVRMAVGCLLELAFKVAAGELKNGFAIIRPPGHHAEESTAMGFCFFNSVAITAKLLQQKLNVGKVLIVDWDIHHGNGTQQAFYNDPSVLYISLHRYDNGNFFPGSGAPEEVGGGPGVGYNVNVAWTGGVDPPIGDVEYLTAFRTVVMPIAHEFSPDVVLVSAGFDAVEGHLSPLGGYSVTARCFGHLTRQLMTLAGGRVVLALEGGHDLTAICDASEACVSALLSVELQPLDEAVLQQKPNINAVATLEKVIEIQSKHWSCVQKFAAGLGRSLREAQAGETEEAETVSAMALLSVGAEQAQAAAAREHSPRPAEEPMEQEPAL

[16] = molecular target: Protein deacetylase HDAC6 (Homo sapiens, UniProt Q9UBN7); assay: Inhibition of human recombinant HDAC6 using fluor de Lys as substrate by fluorometric analysis
Sequence of Protein deacetylase HDAC6 (Q9UBN7 whole entry): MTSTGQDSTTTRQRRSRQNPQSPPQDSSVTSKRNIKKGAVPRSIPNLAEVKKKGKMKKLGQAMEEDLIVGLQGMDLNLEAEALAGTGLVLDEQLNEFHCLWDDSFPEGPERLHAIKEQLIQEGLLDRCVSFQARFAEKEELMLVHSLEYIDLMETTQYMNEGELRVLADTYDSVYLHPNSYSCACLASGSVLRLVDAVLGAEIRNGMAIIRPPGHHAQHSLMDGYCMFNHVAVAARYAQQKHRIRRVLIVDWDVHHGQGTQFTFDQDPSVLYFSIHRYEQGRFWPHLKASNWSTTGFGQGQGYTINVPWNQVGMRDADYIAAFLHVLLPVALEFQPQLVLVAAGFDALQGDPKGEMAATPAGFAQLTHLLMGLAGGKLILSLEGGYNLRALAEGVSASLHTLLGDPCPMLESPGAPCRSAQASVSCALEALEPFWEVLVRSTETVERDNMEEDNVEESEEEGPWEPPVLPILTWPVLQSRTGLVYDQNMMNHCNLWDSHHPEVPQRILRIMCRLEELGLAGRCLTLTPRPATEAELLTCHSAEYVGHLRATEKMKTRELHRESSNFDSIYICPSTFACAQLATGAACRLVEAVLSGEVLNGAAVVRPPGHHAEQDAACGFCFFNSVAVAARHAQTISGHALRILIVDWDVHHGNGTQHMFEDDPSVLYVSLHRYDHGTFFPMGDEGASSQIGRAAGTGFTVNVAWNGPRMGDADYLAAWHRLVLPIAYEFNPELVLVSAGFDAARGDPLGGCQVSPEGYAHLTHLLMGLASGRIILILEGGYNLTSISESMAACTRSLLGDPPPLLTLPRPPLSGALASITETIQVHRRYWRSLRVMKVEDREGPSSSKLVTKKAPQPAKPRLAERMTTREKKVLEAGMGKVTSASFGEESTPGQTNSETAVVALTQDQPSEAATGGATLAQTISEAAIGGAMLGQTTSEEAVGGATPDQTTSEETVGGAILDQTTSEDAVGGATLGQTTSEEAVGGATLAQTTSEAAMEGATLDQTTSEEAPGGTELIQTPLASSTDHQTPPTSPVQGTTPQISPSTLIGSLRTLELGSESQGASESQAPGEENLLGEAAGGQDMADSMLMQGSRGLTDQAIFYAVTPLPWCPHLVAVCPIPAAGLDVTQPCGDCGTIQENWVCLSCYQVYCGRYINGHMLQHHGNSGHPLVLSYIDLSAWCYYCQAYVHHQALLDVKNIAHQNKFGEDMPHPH

HCT-116 [17] = assay: Induction of apoptosis in human HCT116 cells assessed as PARP cleavage after 30 hrs by Western blot analysis; format: functional, cell-based
Summary of the method: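 HCT116 cells seeded at 2 × 10⁴ cells/mL and treated 24 h later for 30 h. RIPA lysates run at 10 μg/lane on 4-12% gels. Blotted with antibodies to PARP and cleaved PARP (1:1000); GAPDH as loading control; ECL detection.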

LoVo = assay: Antiproliferative activity against human LoVo cells after 72 hrs by WST-1 assay; format: functional; conditions: Homo sapiens, LoVo, 72 h; summary of the method: as §1
DU-145 = assay: Antiproliferative activity against human DU145 cells after 72 hrs by WST-1 assay; format: functional; conditions: DU-145, 72 h
Summary of the method: (§3)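 Cells seeded at (1-5) × 10³/well in serum-containing medium for 24 h at 37 °C, 5% CO₂. Inhibitor added at 0.6-10000 nM for 72 h, with WST-1 pulse over the final 4 h. Formazan read at 450 nm (reference 650 nm).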

PC-3 = assay: Antiproliferative activity against human PC3 cells after 72 hrs by WST-1 assay; format: functional; conditions: PC-3, 72 h; summary of the method: as §1
HepG2 = assay: Antiproliferative activity against human HepG2 cells after 72 hrs by WST-1 assay; format: functional; conditions: Homo sapiens, HepG2, 72 h; summary of the method: as §1
MG-63 = assay: Antiproliferative activity against human MG63 cells after 72 hrs by WST-1 assay; format: functional; conditions: Homo sapiens, MG-63, 72 h; summary of the method: as §1
MIA PaCa-2 = assay: Antiproliferative activity against human MIAPaCa2 cells after 72 hrs by WST-1 assay; format: functional; conditions: Homo sapiens, MIA PaCa-2, 72 h; summary of the method: as §1
A549 = assay: Antiproliferative activity against human A549 cells after 72 hrs by WST-1 assay; format: functional; conditions: Homo sapiens, A549, 72 h; summary of the method: as §1
COR-L23 [18] = assay: Antiproliferative activity against human COR-L23 cells after 72 hrs by WST-1 assay; format: functional; conditions: Homo sapiens, COR-L23, 72 h; summary of the method: as §1
COR-L23 [19] = assay: Antiproliferative activity against doxorubicin-resistant human COR-L23 cells after 72 hrs by WST-1 assay; format: functional; conditions: Homo sapiens, COR-L23, 72 h; summary of the method: as §1
MOLT-4 = assay: Antiproliferative activity against human MOLT4 cells after 72 hrs by WST-1 assay; format: functional; conditions: Homo sapiens, MOLT-4, 72 h; summary of the method: as §1
HuT78 = assay: Antiproliferative activity against human HUT78 cells after 72 hrs by WST-1 assay; format: functional; conditions: HuT78, 72 h; summary of the method: as §3
U-937 = assay: Antiproliferative activity against human U937 cells after 72 hrs by WST-1 assay; format: functional; conditions: Homo sapiens, U-937, 72 h; summary of the method: as §1
HCT-116 [20] = assay: Cell cycle arrest in human HCT116 cells assessed as accumulation at sub-G1 phase at 300 nM after 15 hrs by propidium iodide staining based flow cytometric analysis; format: functional
HCT-116 [21] = assay: Cell cycle arrest in human HCT116 cells assessed as accumulation at G1 phase at 300 nM after 15 hrs by propidium iodide staining based flow cytometric analysis; format: functional
HCT-116 [22] = assay: Cell cycle arrest in human HCT116 cells assessed as accumulation at S phase at 300 nM after 15 hrs by propidium iodide staining based flow cytometric analysis; format: functional
Spleen = assay: Ratio of AUC (0 to t) in spleen to plasma of CD1 mouse at 3 mg/kg, po; conditions: in vivo

SMILES | IC50 (Histone deacetylase) [nM] | GI50 (HCT-116 [1]) [nM] | Ratio [2] | AUC(0-t) [3] [ng·h/mL] | remaining at 0.5 h [4] [%] | remaining at 0.5 h [5] [%] | IC50 (Cytochrome P450 2C19 [6]) [µM] | IC50 (Cytochrome P450 2D6 [7]) [µM] | IC50 (Cytochrome P450 3A4 [8]) [µM] | inhibition (INH) (Cytochrome P450 2C19 [9]) | inhibition (INH) (Cytochrome P450 2D6 [10]) | inhibition (INH) (Cytochrome P450 3A4 [11]) | AUC(0-t) [12] [ng·h/mL] | clearance [13] [mL/min/kg] | AUC(0-t) [14] [ng·h/mL] | bioavailability [15] [%] | IC50 (Histone deacetylase 1) [nM] | IC50 (Histone deacetylase 3) [nM] | IC50 (Histone deacetylase 5) [nM] | IC50 [16] [nM] | further results
O=C(NO)c1cnc(N2C[C@@H]3[C@H](C2)[C@H]3NCc2ccc3cc(F)ccc3n2)nc1 [NANATINOSTAT] | 8 | 72 | 9 | 93 | 31 | 21 | > 50 | > 50 | 10 | Not Active | Not Active | Not Active | 241 | 70 | 950 | 40 | 3 | 7 | 200 | 2100 | Ki (Histone deacetylase): 4.8 nM; Activity (HCT-116 [17]): Active; GI50 (LoVo): 140 nM; GI50 (DU-145): 48 nM; GI50 (PC-3): 160 nM; GI50 (HepG2): 230 nM; GI50 (MG-63): 750 nM; GI50 (MIA PaCa-2): 280 nM; GI50 (A549): 250 nM; GI50 (COR-L23 [18]): 105 nM; GI50 (COR-L23 [19]): 560 nM; GI50 (MOLT-4): 31 nM; GI50 (HuT78): 31 nM; GI50 (U-937): 52 nM; Activity (HCT-116 [20]): 21%; Activity (HCT-116 [21]): 21%; Activity (HCT-116 [22]): 10%; Ratio (Spleen): 8.3
O=C(NO)c1cnc(N2C[C@@H]3[C@H](C2)[C@H]3NCc2ccc(Cl)cc2)nc1 | 13 | 210 | 16 | 58 | 43 | 38 | 50 | 10 | > 50 | Not Active | Not Active | Not Active | 265 | 63 | 1480 | 56 | 6 | 10 | 500 | 3300 | Activity (HCT-116 [17]): Active; GI50 (LoVo): 310 nM; GI50 (DU-145): 92 nM; GI50 (PC-3): 260 nM; GI50 (HepG2): 470 nM; GI50 (MG-63): 1600 nM; GI50 (MIA PaCa-2): 620 nM; GI50 (A549): 500 nM; GI50 (COR-L23 [18]): 210 nM; GI50 (COR-L23 [19]): 1100 nM; GI50 (MOLT-4): 71 nM; GI50 (HuT78): 60 nM; GI50 (U-937): 120 nM; Activity (HCT-116 [20]): 23%; Activity (HCT-116 [21]): 33%; Activity (HCT-116 [22]): 11%; Ratio (Spleen): 7.5
